Reference: ChEMBL document CHEMBL1240306, “Allosteric inhibitors of Bcr-abl-dependent cell proliferation” (Nat Chem Biol, 2006)

Columns and labels:
[1] = Antiproliferative activity against mouse 32D cells transfected with p210 cells expressing Bcr-abl assessed as proliferation after 48 hrs by MTT assay; assay type: cell-based
[2] = Antiproliferative activity against mouse 32D Bcr-abl negative cells assessed as proliferation after 48 hrs by MTT assay
K562 = assay: Antiproliferative activity against human K562 expressing Bcr-abl assessed as proliferation after 48 hrs by MTT assay; assay type: functional, cell-based; conditions: K562, 48 h
How it was run: (§1)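 Cells seeded at 0.3–0.6 × 10^6/ml in duplicate or triplicate with increasing compound (0.005–10 μM), 37 °C, 5% CO2, 48 h. Viability by MTT dye reduction, expressed as % growth of DMSO-treated cells; IC50 from dose-response curves. Ba/F3 lines carry geneticin selection (1 mg/ml) in RPMI-1640/10% FBS; parental Ba/F3 kept with 10 U/ml murine IL-3.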

Jurkat = assay: Antiproliferative activity against human Jurkat Bcr-abl negative cells assessed as proliferation after 48 hrs by MTT assay; assay type: functional, cell-based; how it was run: as §1
[3] = Antiproliferative activity against human M07e Bcr-abl negative cells expressing stem cell factor assessed as proliferation after 48 hrs by MTT assay; assay type: functional, cell-based; conditions: M-07e
How it was run: (§2)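 Human megakaryoblastic Mo7e cells grown in RPMI-1640, 20% FBS, with either 5 ng/ml human GM-CSF or 200 ng/ml stem cell factor (c-kit-driven growth). Compound up to 10 μM, 48 h at 37 °C; viability read by MTT reduction relative to DMSO-treated cells.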

[4] = Antiproliferative activity against human M07e Bcr-abl negative cells expressing granulocyte-macrophage colony stimulating factor assessed as proliferation after 48 hrs by MTT assay; assay type: functional, cell-based; conditions: M-07e; how it was run: as §2
[5] = Antiproliferative activity against mouse BA/F3 Bcr-abl negative cells expressing FIt3-ITD kinase assessed as proliferation after 48 hrs by MTT assay; assay type: functional, cell-based; conditions: BaF3, 48 h; how it was run: as §1
[6] = Antiproliferative activity against mouse BA/F3 Bcr-abl negative cells expressing Tel-PDGFRbeta kinase assessed as proliferation after 48 hrs by MTT assay; assay type: functional, cell-based; conditions: BaF3, 48 h; how it was run: as §1
[7] = Antiproliferative activity against mouse BA/F3 Bcr-abl negative cells expressing TPR-MET kinase assessed as proliferation after 48 hrs by MTT assay; assay type: functional, cell-based; conditions: BaF3, 48 h; how it was run: as §1
[8] = Antiproliferative activity against mouse BA/F3 Bcr-abl negative cells expressing Tel-JAK1 kinase assessed as proliferation after 48 hrs by MTT assay; assay type: functional, cell-based; conditions: BaF3, 48 h; how it was run: as §1
[9] = Antiproliferation activity against mouse BA/F3 cells expressing Bcr-abl A334l mutant assessed as cell viability after 48 hrs by MTT assay; assay type: functional, cell-based; conditions: BaF3, 48 h, in the assay text read “A344L” for “A334l”; how it was run: as §1
[10] = Antiproliferation activity against mouse BA/F3 cells expressing Bcr-abl A337N mutant assessed as cell viability after 48 hrs by MTT assay; assay type: functional, cell-based; conditions: BaF3, 48 h; how it was run: as §1
[11] = Antiproliferation activity against mouse BA/F3 cells expressing Bcr-abl assessed as cell viability after 48 hrs by MTT assay; assay type: functional, cell-based; conditions: BaF3, 48 h; how it was run: as §1
[12] = target: Mitogen-activated protein kinase 12 (Homo sapiens) (UniProt P53778); assay: Inhibition of human SAPK3 activity at 10 uM by radiometric assay
Sequence of Mitogen-activated protein kinase 12 (Homo sapiens) (P53778 whole entry): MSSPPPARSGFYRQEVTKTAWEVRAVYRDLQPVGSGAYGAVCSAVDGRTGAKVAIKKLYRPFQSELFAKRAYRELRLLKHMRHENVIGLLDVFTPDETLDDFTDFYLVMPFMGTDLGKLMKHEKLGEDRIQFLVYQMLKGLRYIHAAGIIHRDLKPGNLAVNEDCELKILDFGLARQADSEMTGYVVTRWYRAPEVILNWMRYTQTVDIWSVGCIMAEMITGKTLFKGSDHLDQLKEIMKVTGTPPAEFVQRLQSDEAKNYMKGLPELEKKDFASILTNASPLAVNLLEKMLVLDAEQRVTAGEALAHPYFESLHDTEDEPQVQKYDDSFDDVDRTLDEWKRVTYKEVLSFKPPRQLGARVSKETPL

[13] = target: Aurora kinase A (Homo sapiens) (UniProt O14965); assay: Inhibition of human aurora-A activity at 10 uM by radiometric assay
[14] = target: BDNF/NT-3 growth factors receptor (Homo sapiens) (UniProt Q16620); assay: Inhibition of human TrkB activity at 10 uM by radiometric assay
[15] = target: Angiopoietin-1 receptor (Homo sapiens) (UniProt Q02763); assay: Inhibition of human Tie2 activity at 10 uM by radiometric assay
[16] = target: Platelet-derived growth factor receptor beta (Homo sapiens) (UniProt P09619); assay: Inhibition of human PDGFR-beta activity at 10 uM by radiometric assay
[17] = target: Ribosomal protein S6 kinase alpha-1 (Homo sapiens) (UniProt Q15418); assay: Inhibition of human Rsk1 activity at 10 uM by radiometric assay
[18] = target: Serine/threonine-protein kinase D2 (Homo sapiens) (UniProt Q9BZL6); assay: Inhibition of human PKD2 activity at 10 uM by radiometric assay
[19] = target: Protein kinase C alpha type (Homo sapiens) (UniProt P17252); assay: Inhibition of human PKCalpha activity at 10 uM by radiometric assay
[20] = target: Serine/threonine-protein kinase Nek2 (Homo sapiens) (UniProt P51955); assay: Inhibition of human NEK2 activity at 10 uM by radiometric assay
Sequence of Serine/threonine-protein kinase Nek2 (Homo sapiens) (P51955 whole entry): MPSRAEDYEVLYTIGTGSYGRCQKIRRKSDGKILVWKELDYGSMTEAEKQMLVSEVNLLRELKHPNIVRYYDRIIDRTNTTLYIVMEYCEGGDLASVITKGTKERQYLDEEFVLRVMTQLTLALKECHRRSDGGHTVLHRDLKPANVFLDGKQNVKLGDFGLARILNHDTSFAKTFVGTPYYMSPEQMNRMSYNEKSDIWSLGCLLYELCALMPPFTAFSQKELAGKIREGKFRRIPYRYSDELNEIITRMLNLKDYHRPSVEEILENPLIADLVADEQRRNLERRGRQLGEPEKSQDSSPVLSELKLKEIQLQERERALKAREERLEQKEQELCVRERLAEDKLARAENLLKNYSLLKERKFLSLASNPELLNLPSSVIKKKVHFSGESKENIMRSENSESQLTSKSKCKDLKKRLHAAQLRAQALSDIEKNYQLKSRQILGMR

[21] = target: MAP kinase-activated protein kinase 2 (Homo sapiens) (UniProt P49137); assay: Inhibition of human MAPKAP-K2 activity at 10 uM by radiometric assay
Sequence of MAP kinase-activated protein kinase 2 (Homo sapiens) (P49137 whole entry, looked up): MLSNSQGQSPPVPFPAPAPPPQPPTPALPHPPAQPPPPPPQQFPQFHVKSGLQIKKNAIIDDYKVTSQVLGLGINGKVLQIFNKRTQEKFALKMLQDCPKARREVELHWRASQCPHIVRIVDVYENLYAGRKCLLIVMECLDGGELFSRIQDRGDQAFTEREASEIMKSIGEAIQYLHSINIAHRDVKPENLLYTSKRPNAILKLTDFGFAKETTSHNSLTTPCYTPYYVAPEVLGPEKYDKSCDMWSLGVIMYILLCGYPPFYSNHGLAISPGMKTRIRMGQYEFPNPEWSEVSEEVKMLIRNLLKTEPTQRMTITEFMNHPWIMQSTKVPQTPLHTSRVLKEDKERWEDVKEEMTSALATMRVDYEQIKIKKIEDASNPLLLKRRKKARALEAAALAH

[22] = target: Mitogen-activated protein kinase 1 (Homo sapiens) (UniProt P28482); assay: Inhibition of human MAPK1 activity at 10 uM by radiometric assay
[23] = target: Mitogen-activated protein kinase 9 (Homo sapiens) (UniProt P45984); assay: Inhibition of human JNK2alpha2 activity at 10 uM by radiometric assay
[24] = target: RAF proto-oncogene serine/threonine-protein kinase (Homo sapiens) (UniProt P04049); assay: Inhibition of human c-RAF activity at 10 uM by radiometric assay
Sequence of RAF proto-oncogene serine/threonine-protein kinase (Homo sapiens) (P04049 whole entry): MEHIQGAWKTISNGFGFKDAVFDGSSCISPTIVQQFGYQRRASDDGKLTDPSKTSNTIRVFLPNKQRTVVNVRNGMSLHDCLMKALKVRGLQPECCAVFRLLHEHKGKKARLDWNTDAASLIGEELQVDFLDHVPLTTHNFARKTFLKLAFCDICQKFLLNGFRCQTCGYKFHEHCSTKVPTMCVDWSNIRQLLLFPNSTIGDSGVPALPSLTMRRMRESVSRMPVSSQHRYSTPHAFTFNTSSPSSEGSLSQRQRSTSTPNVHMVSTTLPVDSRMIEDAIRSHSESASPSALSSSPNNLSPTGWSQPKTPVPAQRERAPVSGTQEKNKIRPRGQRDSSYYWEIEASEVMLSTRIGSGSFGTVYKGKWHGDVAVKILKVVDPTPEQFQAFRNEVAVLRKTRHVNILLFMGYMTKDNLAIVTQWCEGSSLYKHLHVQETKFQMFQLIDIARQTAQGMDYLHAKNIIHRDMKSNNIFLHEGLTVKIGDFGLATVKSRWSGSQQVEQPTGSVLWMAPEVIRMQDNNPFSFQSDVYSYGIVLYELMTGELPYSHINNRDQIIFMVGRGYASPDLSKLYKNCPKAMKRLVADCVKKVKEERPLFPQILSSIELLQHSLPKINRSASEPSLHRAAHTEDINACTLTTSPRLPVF

[25] = target: Vascular endothelial growth factor receptor 2 (Homo sapiens) (UniProt P35968); assay: Inhibition of human KDR activity at 10 uM by radiometric assay
[26] = target: Insulin-like growth factor 1 receptor (Homo sapiens) (UniProt P08069); assay: Inhibition of human IGF-1R activity at 10 uM by radiometric assay
Sequence of Insulin-like growth factor 1 receptor (Homo sapiens) (P08069 31-736 limits assumed): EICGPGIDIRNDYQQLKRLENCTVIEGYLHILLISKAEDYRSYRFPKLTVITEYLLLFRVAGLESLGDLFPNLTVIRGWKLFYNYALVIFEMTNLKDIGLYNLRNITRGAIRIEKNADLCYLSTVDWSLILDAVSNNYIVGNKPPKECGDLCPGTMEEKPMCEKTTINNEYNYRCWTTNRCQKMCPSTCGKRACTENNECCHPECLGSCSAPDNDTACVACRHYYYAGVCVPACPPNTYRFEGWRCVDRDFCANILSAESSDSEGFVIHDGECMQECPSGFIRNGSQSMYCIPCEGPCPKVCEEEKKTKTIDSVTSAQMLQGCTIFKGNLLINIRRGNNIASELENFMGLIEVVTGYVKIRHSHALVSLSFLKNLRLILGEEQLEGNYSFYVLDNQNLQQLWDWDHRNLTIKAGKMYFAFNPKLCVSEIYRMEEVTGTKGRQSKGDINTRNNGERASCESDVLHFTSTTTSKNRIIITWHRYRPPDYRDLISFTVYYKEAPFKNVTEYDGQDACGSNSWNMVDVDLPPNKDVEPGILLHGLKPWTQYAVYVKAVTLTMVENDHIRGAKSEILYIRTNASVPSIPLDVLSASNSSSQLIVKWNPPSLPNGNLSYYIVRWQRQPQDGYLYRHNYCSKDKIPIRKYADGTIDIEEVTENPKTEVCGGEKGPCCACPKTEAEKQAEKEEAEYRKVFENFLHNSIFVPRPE
Sequence of Insulin-like growth factor 1 receptor (Homo sapiens) (P08069 741-1367 limits assumed): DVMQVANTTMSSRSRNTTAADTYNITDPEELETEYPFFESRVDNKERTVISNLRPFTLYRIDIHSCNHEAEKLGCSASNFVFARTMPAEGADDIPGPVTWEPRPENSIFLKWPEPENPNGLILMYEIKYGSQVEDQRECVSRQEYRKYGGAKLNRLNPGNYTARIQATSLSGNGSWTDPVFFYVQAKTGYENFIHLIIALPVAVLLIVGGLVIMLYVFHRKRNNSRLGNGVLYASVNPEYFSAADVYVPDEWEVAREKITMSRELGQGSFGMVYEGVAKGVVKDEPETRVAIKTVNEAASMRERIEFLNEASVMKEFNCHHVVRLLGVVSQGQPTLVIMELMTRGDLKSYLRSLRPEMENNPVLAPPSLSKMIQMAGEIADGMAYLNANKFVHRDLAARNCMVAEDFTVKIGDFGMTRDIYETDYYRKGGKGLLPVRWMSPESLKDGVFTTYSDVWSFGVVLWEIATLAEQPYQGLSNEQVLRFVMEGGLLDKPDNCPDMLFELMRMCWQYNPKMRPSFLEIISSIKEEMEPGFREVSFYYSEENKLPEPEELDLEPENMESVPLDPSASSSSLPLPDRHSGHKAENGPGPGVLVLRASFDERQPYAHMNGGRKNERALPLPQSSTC

[27] = target: Vascular endothelial growth factor receptor 3 (Homo sapiens) (UniProt P35916); assay: Inhibition of human Flt-4 activity at 10 uM by radiometric assay
[28] = target: Fibroblast growth factor receptor 3 (Homo sapiens) (UniProt P22607); assay: Inhibition of human FGFR3 activity at 10 uM by radiometric assay
[29] = target: Tyrosine-protein kinase ZAP-70 (Homo sapiens) (UniProt P43403); assay: Inhibition of human ZAP-70 activity at 10 uM by radiometric assay
[30] = target: Tyrosine-protein kinase Fes/Fps (Homo sapiens) (UniProt P07332); assay: Inhibition of human Fes activity at 10 uM by radiometric assay
[31] = target: Tyrosine-protein kinase CSK (Homo sapiens) (UniProt P41240); assay: Inhibition of human CSK activity at 10 uM by radiometric assay
[32] = target: Tyrosine-protein kinase BTK (Homo sapiens) (UniProt Q06187); assay: Inhibition of human BTK activity at 10 uM by radiometric assay
Sequence of Tyrosine-protein kinase BTK (Homo sapiens) (Q06187 whole entry): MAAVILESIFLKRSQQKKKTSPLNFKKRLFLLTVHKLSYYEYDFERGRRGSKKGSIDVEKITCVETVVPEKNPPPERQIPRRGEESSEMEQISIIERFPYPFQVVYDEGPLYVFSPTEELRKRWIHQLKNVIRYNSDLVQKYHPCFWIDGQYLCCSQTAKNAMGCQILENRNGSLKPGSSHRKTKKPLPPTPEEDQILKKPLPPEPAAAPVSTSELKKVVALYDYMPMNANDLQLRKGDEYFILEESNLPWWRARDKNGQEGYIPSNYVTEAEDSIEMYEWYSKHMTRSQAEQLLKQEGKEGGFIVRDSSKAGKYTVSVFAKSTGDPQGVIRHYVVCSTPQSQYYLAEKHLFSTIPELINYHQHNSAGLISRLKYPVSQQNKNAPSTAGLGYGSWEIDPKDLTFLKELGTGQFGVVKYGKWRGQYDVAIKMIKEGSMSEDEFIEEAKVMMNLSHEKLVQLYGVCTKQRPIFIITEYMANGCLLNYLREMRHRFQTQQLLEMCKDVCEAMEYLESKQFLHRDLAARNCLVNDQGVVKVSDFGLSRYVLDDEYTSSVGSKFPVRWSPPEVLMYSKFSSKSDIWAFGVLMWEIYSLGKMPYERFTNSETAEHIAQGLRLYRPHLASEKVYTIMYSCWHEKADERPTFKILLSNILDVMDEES

[33] = target: Cytoplasmic tyrosine-protein kinase BMX (Homo sapiens) (UniProt P51813); assay: Inhibition of human Bmx activity at 10 uM by radiometric assay
Sequence of Cytoplasmic tyrosine-protein kinase BMX (Homo sapiens) (P51813 whole entry): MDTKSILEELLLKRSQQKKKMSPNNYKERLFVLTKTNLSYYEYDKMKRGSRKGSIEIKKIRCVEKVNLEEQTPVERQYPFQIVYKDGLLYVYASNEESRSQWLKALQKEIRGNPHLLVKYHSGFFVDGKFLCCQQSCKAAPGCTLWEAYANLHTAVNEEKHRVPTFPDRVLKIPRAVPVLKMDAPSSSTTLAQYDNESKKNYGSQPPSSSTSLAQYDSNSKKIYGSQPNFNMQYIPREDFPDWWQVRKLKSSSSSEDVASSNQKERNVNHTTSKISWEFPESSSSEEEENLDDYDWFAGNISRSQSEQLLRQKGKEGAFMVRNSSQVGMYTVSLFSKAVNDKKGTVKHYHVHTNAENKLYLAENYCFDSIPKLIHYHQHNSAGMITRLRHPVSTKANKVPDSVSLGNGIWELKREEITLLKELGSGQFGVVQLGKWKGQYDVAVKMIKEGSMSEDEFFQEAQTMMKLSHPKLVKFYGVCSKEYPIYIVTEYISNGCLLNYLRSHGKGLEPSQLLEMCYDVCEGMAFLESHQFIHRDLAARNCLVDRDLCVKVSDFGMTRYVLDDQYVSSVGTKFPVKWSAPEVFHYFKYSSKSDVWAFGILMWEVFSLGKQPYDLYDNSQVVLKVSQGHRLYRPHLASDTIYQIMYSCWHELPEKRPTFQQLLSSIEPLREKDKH

[34] = target: cAMP-dependent protein kinase catalytic subunit beta (Homo sapiens) (UniProt P22694); conditions: 10 uM
[35] = target: Serine/threonine-protein kinase 3 (Homo sapiens) (UniProt Q13188); conditions: 10 uM
Sequence of Serine/threonine-protein kinase 3 (Homo sapiens) (Q13188 whole entry): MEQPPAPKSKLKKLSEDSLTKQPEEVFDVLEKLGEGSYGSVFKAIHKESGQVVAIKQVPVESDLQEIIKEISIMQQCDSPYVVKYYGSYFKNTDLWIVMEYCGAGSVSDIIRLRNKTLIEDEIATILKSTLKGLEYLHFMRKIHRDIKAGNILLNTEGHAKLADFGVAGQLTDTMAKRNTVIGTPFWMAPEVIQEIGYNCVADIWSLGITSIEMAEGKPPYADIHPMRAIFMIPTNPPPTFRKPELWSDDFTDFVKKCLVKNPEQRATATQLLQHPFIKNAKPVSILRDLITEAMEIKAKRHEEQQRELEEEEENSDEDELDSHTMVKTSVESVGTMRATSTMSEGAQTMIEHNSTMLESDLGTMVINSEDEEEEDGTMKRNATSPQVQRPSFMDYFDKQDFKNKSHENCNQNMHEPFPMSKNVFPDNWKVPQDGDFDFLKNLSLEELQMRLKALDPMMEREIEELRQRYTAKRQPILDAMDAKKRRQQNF

[36] = target: Platelet-derived growth factor receptor alpha (Homo sapiens) (UniProt P16234); conditions: 10 uM

SMILES: NC(=O)c1cccc(-c2cc(Nc3ccc(OC(F)(F)F)cc3)ncn2)c1
- IC50 [1]: 187 nM
- IC50 [2]: > 10000 nM
- IC50 (K562): 273 nM
- IC50 (Jurkat): > 10000 nM
- IC50 [3]: > 10000 nM
- IC50 [4]: > 10000 nM
- IC50 [5]: > 10000 nM
- IC50 [6]: > 10000 nM
- IC50 [7]: > 10000 nM
- IC50 [8]: > 10000 nM
- IC50 [9]: 2370 nM
- IC50 [10]: > 10000 nM
- IC50 [11]: 138 nM
- inhibition [12]: 0%
- inhibition [13]: 19%
- inhibition [14]: 4%
- inhibition [15]: 2%
- inhibition [16]: 18%
- inhibition [17]: 0%
- inhibition [18]: 55%
- inhibition [19]: 0%
- inhibition [20]: 3%
- inhibition [21]: 0%
- inhibition [22]: 40%
- inhibition [23]: 14%
- inhibition [24]: 0%
- inhibition [25]: 23%
- inhibition [26]: 28%
- inhibition [27]: 30%
- inhibition [28]: 7%
- inhibition [29]: 0%
- inhibition [30]: 7%
- inhibition [31]: 0%
- inhibition [32]: 7%
- inhibition [33]: 7%
- inhibition [34]: 0%
- inhibition [35]: 0%
- inhibition [36]: 0%

SMILES: Cc1ccc(NC(=O)c2ccc(CN3CCN(C)CC3)cc2)cc1Nc1nccc(-c2cccnc2)n1 [IMATINIB]
- IC50 [1]: 112 nM
- IC50 [2]: > 10000 nM
- IC50 (K562): 109 nM
- IC50 (Jurkat): > 10000 nM
- IC50 [3]: 257 nM
- IC50 [4]: > 10000 nM
- IC50 [5]: > 10000 nM
- IC50 [6]: 27 nM
- IC50 [7]: > 10000 nM
- IC50 [8]: > 10000 nM
- IC50 [9]: 962 nM
- IC50 [10]: 339 nM
- IC50 [11]: 190 nM
- inhibition [12]: 7%
- inhibition [13]: 16%
- inhibition [14]: 34%
- inhibition [15]: 66%
- inhibition [16]: 43%
- inhibition [17]: 58%
- inhibition [18]: 11%
- inhibition [19]: 17%
- inhibition [20]: 7%
- inhibition [21]: 19%
- inhibition [22]: 4%
- inhibition [23]: 10%
- inhibition [24]: 89%
- inhibition [25]: 22%
- inhibition [26]: 17%
- inhibition [27]: 79%
- inhibition [28]: 27%
- inhibition [29]: 29%
- inhibition [30]: 62%
- inhibition [31]: 2%
- inhibition [32]: 19%
- inhibition [33]: 27%
- inhibition [34]: 1%
- inhibition [35]: 15%
- inhibition [36]: 89%
